High-throughput results from PubChem BioAssay.
A selection: hits, their analogues and other compounds. The true share with any hit is near 2.2%.
M1 ag: agonists of human M1 muscarinic receptor | P11229 | CHO-K1 hM1, Fluo-8 calcium fluorescence, agonist mode; 0% DMSO, 100% acetylcholine EC100 | activation, % at 3 µM | hit rate 0.33% among 360,000 | AID 588814;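 active = activation above the run's mean compound activation plus 3 SD, cut at about 16% in these data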;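 also: peak over basal fluorescence ratio within a 140 s kinetic read after compound addition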
Target sequence (P11229 whole entry, looked up): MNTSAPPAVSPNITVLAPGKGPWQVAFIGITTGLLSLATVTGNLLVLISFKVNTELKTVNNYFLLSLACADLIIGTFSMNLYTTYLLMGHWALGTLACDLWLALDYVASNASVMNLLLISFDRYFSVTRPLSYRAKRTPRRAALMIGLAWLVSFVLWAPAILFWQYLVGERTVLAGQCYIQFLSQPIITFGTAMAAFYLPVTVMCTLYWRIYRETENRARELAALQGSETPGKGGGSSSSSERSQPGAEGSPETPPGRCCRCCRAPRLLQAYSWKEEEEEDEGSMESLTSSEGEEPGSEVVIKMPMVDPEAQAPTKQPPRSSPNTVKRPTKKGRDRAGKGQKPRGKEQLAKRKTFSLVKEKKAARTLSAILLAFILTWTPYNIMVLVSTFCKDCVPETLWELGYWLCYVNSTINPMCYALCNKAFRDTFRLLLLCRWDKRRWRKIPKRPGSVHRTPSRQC
CHRM1 PAM: potentiates human M1 receptor response to acetylcholine. P11229. CHO-K1 hM1, Fluo-8 calcium fluorescence, ACh EC20; 0% = ACh EC20, 100% = maximal ACh. activation, % at 3 µM. hit rate 0.088% among 360,000; in the data active = activation above about 19%, passing the limit was not always enough
CHRM5 agonist: CHRM5 agonism in calcium assay | P08912 | CHO-K1 hM5 cells, Fluo-8 calcium fluorescence; 0% DMSO wells, 100% maximal acetylcholine response | activation, % at 3 µM | hit rate 0.19% among 360,000;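 active = activation above the run's mean over test compounds plus 3 SD, cut at about 23% in these data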;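 also: signal is peak over basal fluorescence ratio across the kinetic read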
M5 PAM: potentiates acetylcholine response at human M5 receptor; P08912; CHO-K1 hM5, Fluo-8 calcium, ACh EC20 PAM; 0% = ACh EC20, 100% = ACh EC100; activation, % at 3 µM; hit rate 0.3% among 360,000;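 active = activation above the run cutoff, the mean activation of all test compounds plus 3 SD, cut at about 18% in these data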
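system = human M5 receptor in CHO-K1 cells | reagent = EC20 acetylcholine as agonist stimulus | compound dosing = single-point, 3 µM nominal | incubation = Fluo-8 loading 80 min at 37 °C plus 30 min room temperature | detection = Fluo-8 calcium dye fluorescence, kinetic read | benchmarks = low control EC20 acetylcholine (0%), high control EC100 acetylcholine (100%)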
CHRM1 antagonist: blocks human M1 muscarinic receptor | P11229 | CHO-K1 hM1, Fluo-8 calcium fluorescence, ACh EC80 antagonist | AID 588852 | inhibition, % at 3 µM | hit rate 1.3% among 360,000;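 active = percent inhibition above its own plate's cutoff, namely the mean of that plate's compound wells plus 3 SD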;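 also: peak over basal fluorescence ratio during 140 s after agonist addition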
CHRM5 antagonist: antagonists of human muscarinic M5 receptor (CHRM5). P08912. inhibition, % at 3 µM. AID 624040. hit rate 0.59% among 360,000. CHO-hM5 cells, Fluo-8 calcium fluorescence, ACh EC80;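 active = inhibition above a per-plate cutoff, the mean of that plate's test compounds plus 3 SD, cut at about 27% in these data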
Hits are given with their value; n = inactive.

SMILES | M1 ag | CHRM1 PAM | CHRM5 agonist | M5 PAM | CHRM1 antagonist | CHRM5 antagonist
CC(=O)c1cccc(CN2CCN(Cc3ccc(C)cc3)C(CCO)C2)c1 (configuration not stated) | n | n | n | n | 40 | n
CN1C(=O)/C(=N\OC(=O)c2ccccc2Cl)c2ccccc21 | n | n | n | n | n | n
CCOC(=O)c1ccccc1Cc1nc2ccccc2c(=O)[nH]1 | n | n | n | n | 98 | 44
c1ccc(CC2CCN(c3ncnc4sccc34)CC2)cc1 | n | n | n | n | n | 37.9
COc1cccc(C(C(=O)NC2CCCC2)N(C(=O)CNC(=O)c2ccco2)c2cccnc2)c1 (configuration not stated) | n | n | n | n | n | n
Nc1ccc(CN2CCCCCC2)cc1 | n | n | n | 38 | n | n
O=C(Nc1ccc(CN2CCOCC2)cc1)c1ccc(-c2cccc(Cl)c2)o1 | n | n | n | n | n | n
Cc1cc(N2CCN(c3cccc(C(F)(F)F)c3)CC2)n2nc(C)nc2n1 | n | 31 | n | n | n | n
CCOC(=O)Cc1cc(OC)c(OC)cc1Cc1cc(OC)c(OC)cc1CC(=O)OCC | n | n | n | n | n | n
CCc1ccc(-c2n[nH]nc2C2=CC(=O)C[C@H](c3ccc(F)cc3)C2)cc1 | n | n | n | n | n | n
CCOC(=O)N1CCN(C2OC(=O)c3ccccc32)CC1 (configuration not stated) | 25 | n | n | n | n | n
Cc1ccc(NC(=O)c2sc3ncn(CC(=O)N4CCN(c5ccccn5)CC4)c(=O)c3c2C)cc1Cl | n | n | n | n | 63 | n
CCOC(=O)c1[nH]c2cc3c(cc2c1CCCN1C(=O)c2ccccc2C1=O)OCCO3 | n | n | n | n | n | n
CCS(=O)(=O)N1CCN(C(=O)c2ccco2)CC1 | n | n | n | n | n | n
O=C(NN=Cc1c(O)ccc2ccccc12)c1ccncc1 | n | n | 46 | n | n | n
CC1CCCC(C)N1C(=O)COc1ccc(C(=O)Nc2ccccc2N2CCOCC2)cc1 (configuration not stated) | n | n | n | n | 34 | n
C[N+](C)(C)CCCCCCC(=O)/C=N/O | 36.1 | n | n | n | n | n
O=C(N/N=C/c1cccs1)c1ccc2nc[nH]c2c1 | n | n | n | n | 35.4 | n
COc1ccc(-c2cc(C(=O)N3CCN(c4ccccc4O)CC3)c3ccccc3n2)cc1 | n | n | n | n | n | n
c1ccc(CC2CCCNC2)cc1 (configuration not stated) | 22 | n | n | n | n | n
C#CCSc1nnc(C)c(C)n1 | n | n | n | n | n | n
O=C(Cn1cnc2ccccc21)OCC(=O)N1CCc2ccccc2C1 | n | n | n | n | n | n
N#C/C(C(=O)NCc1ccccc1)=C1/SC(Cc2ccc(Cl)cc2)C(=O)N1c1ccccc1 (configuration not stated) | n | n | n | n | n | n
CC(C)CN(C(=O)Cn1nnc(-c2ccc(F)cc2)n1)C1CCS(=O)(=O)C1 (configuration not stated) | n | n | n | n | n | n
O=C(Nc1cccc([N+](=O)[O-])c1)Nc1cccc([N+](=O)[O-])c1 | n | n | n | n | n | n
SMILES | M1 ag | CHRM1 PAM | CHRM5 agonist | M5 PAM | CHRM1 antagonist | CHRM5 antagonist
CC(C)CC(=NNC(=O)c1ccncc1)c1cc(Cl)ccc1O | n | n | 38 | n | n | n
Cn1c(SCC(=O)N2CCOCC2)nc2cccnc21 | n | n | n | 21 | n | n
Cc1ccc(OCC(=O)Nc2ccc3c(c2)nc(CCN2CCN(c4ccccn4)CC2)n3C)cc1 | n | n | n | n | 62 | n
COc1ccc2c(c1)CCc1cn3nc(C)cc3nc1-2 | n | n | n | 19 | n | n
COc1ccc(CCNc2ncnc3sc(C)cc23)cc1OC | n | n | n | n | 41 | 37
CSc1ccccc1-c1ccc2nccn2c1 | n | n | n | n | 34.9 | n
O=C1C(Nc2ccc(O)cc2)=C/C(=N/S(=O)(=O)c2cccs2)c2ccccc21 | n | n | n | n | n | 35
CCOc1ccc2[nH]c(=O)c(CN(CCc3ccccc3)C(=O)N3CCCC3)cc2c1 | n | n | n | n | n | n
COc1ccc(C(=O)NC(=S)NNC(=O)[C@H]2C[C@@H]2c2ccccc2)cc1OC | 19 | n | n | n | n | n
COc1cc(/C=N/N2CCCCC2)cc([N+](=O)[O-])c1O | 24.7 | n | n | n | n | n
c1ccc(Nc2ccc3c4c(cccc24)CC3)cc1 | 42.5 | n | 26.8 | n | 52.4 | 37.1
CC(CCc1ccc(O)cc1)N(C)CCc1ccccc1 (configuration not stated) | n | n | n | n | 56 | n
CN(Cc1ccccc1)S(=O)(=O)c1ccc(NS(=O)(=O)Cc2ccccc2)cc1 | n | n | n | n | 29.8 | n
CCN(Cc1ccccc1)C(=O)CCc1nc(CN2CCN(C(=O)c3ccc([N+](=O)[O-])cc3)CC2)no1 | n | n | n | n | n | n
CN(C)c1ccc(NC(=O)CC(NCc2ccccn2)C(=O)O)cc1 (configuration not stated) | n | n | n | n | n | n
Cn1c(Cc2ccccc2)nnc1SCC(=O)Nc1ccc(N2CCOCC2)cc1 | n | n | n | n | n | n
CCN1/C(=C2\C(=O)N(c3ccccc3)N=C2C)C=Cc2cc(C)ccc21 | 19.6 | n | 38.7 | n | n | n
COc1ccc(C(C#N)CC(=O)c2ccc(OCc3ccccc3)c(OC)c2)cc1OC (configuration not stated) | n | n | n | n | n | n
Cn1c(=O)c2[nH]c(COc3ccc(C(C)(C)C)cc3)nc2n(C)c1=O | n | n | n | n | 38.9 | n
O=C(CCCN=C1NS(=O)(=O)c2ccccc21)OCC(=O)c1ccccc1 | n | n | n | n | n | n
FC(F)(F)c1cc(-c2cccs2)nc2ncnn12 | n | n | n | n | n | n
CCCCCOC(=O)C1=C(C)NC(=O)NC1c1ccc(OC)cc1 (configuration not stated) | n | n | n | n | n | n
Cc1cc(NC(=O)COC(=O)C2CCCN2C(=O)c2cccs2)no1 (configuration not stated) | n | n | n | 31.7 | n | n
O=C(c1ccco1)N1CCN(Cc2nc3ccccc3[nH]2)CC1 | n | n | n | n | n | n
CCOC(=O)c1cnn(-c2ccccc2)c1-n1cccc1C(=O)C(=O)Nc1ccc(OC)cc1 | n | 19 | n | n | n | n
